Measurements published in ChEMBL document CHEMBL5104213, “Evaluation of the effect of a cell penetrating peptide (TAT) towards tailoring the targeting efficacy and tumor uptake of porphyrin” (RSC Med Chem, 2022).
Active and inactive are the calls of the source. The calls are words filed in the database; no cut-off is given here.

Key:
[1] = Drug uptake in blood of iv dosed Swiss mouse infected with mouse HSDM1C1 cells administered with radiolabeled Gallium-68 measured after 60 mins; type: ADME, organism-based; conditions: in vivo, 1 h
Summary of the method: (§1)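 Fibrosarcoma grown from ~10⁶ HSDM1C1 cells injected subcutaneously on the dorsum, used at ~1 cm tumour diameter; 20–25 g Swiss mice. ⁶⁸Ga-labelled, Sep-Pak-purified preparation (~100 μCi, 3.7 MBq, 150 μL, saline) given i.v. via tail vein. Killed by CO₂ at 30 or 60 min, n = 3; blood by cardiac puncture, organs excised, washed, weighed and counted by NaI(Tl); % IA per g.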

A549 [2] = assay: Cytotoxicity against human A549 cells assessed as cell growth inhibition at 0.5 to 10 uM incubated for 24 hrs under dark condition by MTT assay; type: functional, cell-based; conditions: dose 0.5-10 µM, DDE = dose-dependent effect
Summary of the method: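 A549 in DMEM/10% FBS, 7 × 10³ cells/well seeded, overnight at 37 °C, 5% CO₂; treated at 0.5, 1, 2.5, 5, 10 μM without light, buffer control, n = 6. After 24 h, MTT added to a final 0.5 mg mL⁻¹ for 4 h; formazan dissolved in DMSO, A570 read with 660 nm reference; % dead cells calculated against vehicle control.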

[3] = Drug uptake in blood of iv dosed Swiss mouse infected with mouse HSDM1C1 cells administered with radiolabeled Gallium-68 measured after 30 mins; type: ADME, organism-based; conditions: in vivo, 0.5 h; summary of the method: as §1
A549 [4] = assay: Cytotoxicity against human A549 cells assessed as cell growth inhibition at 1 uM incubated for 24 hrs under light exposure by MTT assay; type: functional, cell-based
Summary of the method: (§2)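 A549 plated as for MTT, incubated with compound (0.5 or 1 μM) for 6 h, then irradiated by LED at 42 W m⁻² for 90 min (0.02 kJ cm⁻²). Cells then held 18 h at room temperature and assayed by MTT. Controls were light without compound and compound without light.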

[5] = Drug uptake in spleen of iv dosed Swiss mouse infected with mouse HSDM1C1 cells administered with radiolabeled Gallium-68 measured after 30 mins; type: ADME, organism-based; conditions: in vivo, 0.5 h; summary of the method: as §1
[6] = Drug uptake in tumor of iv dosed Swiss mouse infected with mouse HSDM1C1 cells administered with radiolabeled Gallium-68 measured after 30 mins; type: ADME, organism-based, Neoplasm; conditions: in vivo, 0.5 h; summary of the method: as §1
[7] = Drug uptake in liver of iv dosed Swiss mouse infected with mouse HSDM1C1 cells administered with radiolabeled Gallium-68 measured after 30 mins; type: ADME, organism-based; conditions: in vivo, 0.5 h; summary of the method: as §1
[8] = Drug uptake in kidney of iv dosed Swiss mouse infected with mouse HSDM1C1 cells administered with radiolabeled Gallium-68 measured after 30 mins; type: ADME, organism-based; conditions: in vivo, 0.5 h; summary of the method: as §1
A549 [9] = assay: Cytotoxicity against human A549 cells assessed as cell growth inhibition at 0.5 uM incubated for 24 hrs under light exposure by MTT assay; type: functional, cell-based; summary of the method: as §2
[10] = Drug uptake in lung of iv dosed Swiss mouse infected with mouse HSDM1C1 cells administered with radiolabeled Gallium-68 measured after 30 mins; type: ADME, organism-based; conditions: in vivo, 0.5 h; summary of the method: as §1
[11] = Drug uptake in lung of iv dosed Swiss mouse infected with mouse HSDM1C1 cells administered with radiolabeled Gallium-68 measured after 60 mins; type: ADME, organism-based; conditions: in vivo, 1 h; summary of the method: as §1
[12] = Drug uptake in kidney of iv dosed Swiss mouse infected with mouse HSDM1C1 cells administered with radiolabeled Gallium-68 measured after 60 mins; type: ADME, organism-based; conditions: in vivo, 1 h; summary of the method: as §1
[13] = Drug uptake in tumor of iv dosed Swiss mouse infected with mouse HSDM1C1 cells administered with radiolabeled Gallium-68 measured after 60 mins; type: ADME, organism-based, Neoplasm; conditions: in vivo, 1 h; summary of the method: as §1
[14] = Drug uptake in liver of iv dosed Swiss mouse infected with mouse HSDM1C1 cells administered with radiolabeled Gallium-68 measured after 60 mins; type: ADME, organism-based; conditions: in vivo, 1 h; summary of the method: as §1
[15] = Drug uptake in spleen of iv dosed Swiss mouse infected with mouse HSDM1C1 cells administered with radiolabeled Gallium-68 measured after 60 mins; type: ADME, organism-based; conditions: in vivo, 1 h; summary of the method: as §1
[16] = Octanol-water partition coefficient, logP of the compound; type: physicochemical
Summary of the method: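 ⁶⁸Ga-labelled preparation (100 μL) added to octanol (1.0 mL) and water (900 μL), mixed, centrifuged 2500 rpm for 5 min. Aliquots of each layer counted by NaI(Tl); log P taken as log of organic/aqueous count ratio.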

A549 [17] = assay: Cytotoxicity against human A549 cells assessed as cell growth inhibition incubated for 24 hrs under light exposure by MTT assay; type: functional, cell-based; conditions: A549, 24 h
Summary of the method: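 Photocytotoxicity IC₅₀ determination in A549 cells: 6 h compound exposure at 0.1, 0.5, 1, 2.5, 5.0, 10.0, 20.0 μM, then LED light dose of 0.02 kJ cm⁻² and 18 h post-irradiation incubation before MTT read-out. % cell death plotted against log concentration (nM) to derive IC₅₀.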

Ct [1]: 6.87%
Ct [3]: 9.97%
Ct [5]: 5.52%
Ct [6]: 2.53%
Ct [7]: 23.46%
Ct [8]: 4.78%
Ct [10]: 8.87%
Ct [11]: 5.33%
Ct [12]: 3.35%
Ct [13]: 2.45%
Ct [14]: 15.11%
Ct [15]: 3.23%
logP [16]: -1.54
SMILES: O=C(O)COc1ccc(-c2c3nc(c(-c4ccc(OCC(=O)O)cc4)c4ccc([nH]4)c(-c4ccc(OCC(=O)O)cc4)c4nc(c(-c5ccc(O)cc5)c5ccc2[nH]5)C=C4)C=C3)cc1
Activity (A549 [2]): Dde
Activity (A549 [4]): Active
Activity (A549 [9]): Active
IC50 (A549 [17]): 5.65 µM
